Data set [1] deals with Phosphatidylinositol 4,5-bisphosphate 3-kinase catalytic subunit alpha isoform (Homo sapiens), P42336 [H1047Y]. Nature of the data set: Binding affinity to human partial length PIK3CA H1047Y mutant (R108 to N1068 residues) expressed in mammalian expression system assessed as remaining unbound target protein level at 1000 nM by Kinomescan method relative to control. In short, it runs like this: (§1)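 KINOMEscan competition-binding profiling across the panel of 468 kinases and mutants, with inhibitor tested at 1 μM. Binding is expressed as percent of control, with DMSO as the reference control.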

Data set [2] has as its target Rho-associated protein kinase 2 (Homo sapiens) (UniProt O75116). Nature of the data set: Binding affinity to wild-type human partial length ROCK2 (M1 to T431 residues) expressed in mammalian expression system assessed as remaining unbound target protein level at 1000 nM by Kinomescan method relative to control.
Data set [3] concerns the target Serine/threonine-protein kinase Chk2 (Homo sapiens) (UniProt O96017). As to the kind of experiment: Binding affinity to wild-type human partial length CHEK2 (S253 to E574 residues) expressed in bacterial expression system assessed as remaining unbound target protein level at 1000 nM by Kinomescan method relative to control.
Data set [4] concerns the target Mitogen-activated protein kinase 1 (Homo sapiens) (UniProt P28482). Nature of the data set: Binding affinity to wild-type human full length ERK2 (M1 to S360 residues) expressed in bacterial expression system assessed as remaining unbound target protein level at 1000 nM by Kinomescan method relative to control. An outline of the steps: (§2)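 Single-point competition binding screen across a panel of 468 kinases and mutants, with the inhibitor at 1 μM. Binding is read out as percent of a DMSO control, and targets below 1 percent control were classed as strong binders.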

Data set [5] addresses Dual specificity mitogen-activated protein kinase kinase 2 (Homo sapiens) (UniProt P36507). As to the kind of experiment: Binding affinity to wild-type human full length MEK2 (M1 to V400 residues) expressed in mammalian expression system assessed as remaining unbound target protein level at 1000 nM by Kinomescan method relative to control. In short, it runs like this:
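KINOMEscan competition binding profile across a panel of 468 kinases and mutants, with the inhibitor tested at a single concentration of 1 μM. Binding is reported as percent of control, meaning signal relative to a DMSO control.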

Data set [6] deals with Muscle, skeletal receptor tyrosine-protein kinase (Homo sapiens) (UniProt O15146). Nature of the data set: Binding affinity to wild-type human partial length MUSK (M553 to V869 residues) expressed in bacterial expression system assessed as remaining unbound target protein level at 1000 nM by Kinomescan method relative to control.
For data set [7], the target named is Dual specificity tyrosine-phosphorylation-regulated kinase 1A (Homo sapiens) (UniProt Q13627). Nature of the data set: Binding affinity to wild-type human partial length DYRK1A (H129 to S509 residues) expressed in mammalian expression system assessed as remaining unbound target protein level at 1000 nM by Kinomescan method relative to control. An outline of the steps: (§3)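 KINOMEscan binding panel of 468 kinases/mutants. Inhibitor was tested at a single concentration of 1 μM. Binding is reported as percent of control, defined relative to a DMSO control.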

The target in data set [8] is Serine/threonine-protein kinase NIM1 (Homo sapiens) (UniProt Q8IY84). As to the kind of experiment: Binding affinity to wild-type human partial length NIM1 (Q44 to N355 residues) expressed in mammalian expression system assessed as remaining unbound target protein level at 1000 nM by Kinomescan method relative to control.
The target in data set [9] is Serine/threonine-protein kinase 10 (Homo sapiens) (UniProt O94804). As to the kind of experiment: Binding affinity to wild-type human partial length LOK (E16 to V314 residues) expressed in bacterial expression system assessed as remaining unbound target protein level at 1000 nM by Kinomescan method relative to control.
Data set [10] addresses Vascular endothelial growth factor receptor 3 (Homo sapiens) (UniProt P35916). Nature of the data set: Binding affinity to wild-type human partial length FLT4 (E821 to E1196 residues) expressed in bacterial expression system assessed as remaining unbound target protein level at 1000 nM by Kinomescan method relative to control.
In the next data set the test system is Mus musculus. As to the kind of experiment: Toxicity in nu/nu mouse xenografted with MV4-11 cells assessed as effect on body weight at 10 to 30 mg/kg, po administered via gavage for 21 days measured every day during compound dosing. The data set is classed as organism-based. Particulars: in vivo, 504 h.
The target of data set [11] is LIM domain kinase 1 (Homo sapiens) (UniProt P53667). As to the kind of experiment: Binding affinity to wild-type human full length LIMK1 (M1 to D647 residues) expressed in bacterial expression system assessed as remaining unbound target protein level at 1000 nM by Kinomescan method relative to control. In short, it runs like this:
as §2

A short description of data set [12]: Half life in Sprague-Dawley rat at 20 mg/kg, po by LC-MS/MS analysis. Particulars: in vivo. It counts as ADME, organism-based.
The subject of data set [13] is Receptor-type tyrosine-protein kinase FLT3 (Homo sapiens), P36888 [D835H]. Nature of the data set: Binding affinity to human partial length FLT3 D835H mutant (V592 to Y969 residues) expressed in bacterial expression system assessed as remaining unbound target protein level at 1000 nM by Kinomescan method relative to control. In short, it runs like this: as §1
The test system of another data set is HL-60. Nature of the data set: Induction of apoptosis in human HL60 cells assessed as decrease in XIAP level up to 3 uM after 2 hrs by immunoblotting analysis. The data set is classed as functional, cell-based. (A western blot detects proteins with antibodies after separation by electrophoresis.)
Data set [14] concerns the target Eukaryotic translation initiation factor 2-alpha kinase 1 (Homo sapiens) (UniProt Q9BQI3). As to the kind of experiment: Binding affinity to wild-type human partial length EIF2AK1 (Q147 to E603 residues) expressed in mammalian expression system assessed as remaining unbound target protein level at 1000 nM by Kinomescan method relative to control.
Data set [15] can be described thus: Half life in Sprague-Dawley rat at 3 mg/kg, iv by LC-MS/MS analysis. It counts as ADME, organism-based. Particulars: in vivo.
Data set [16] has as its target Serine/threonine-protein kinase Nek2 (Homo sapiens) (UniProt P51955). Nature of the data set: Binding affinity to wild-type human partial length NEK2 (M1 to K309 residues) expressed in bacterial expression system assessed as remaining unbound target protein level at 1000 nM by Kinomescan method relative to control.
Data set [17] concerns Phosphatidylinositol 4,5-bisphosphate 3-kinase catalytic subunit alpha isoform (Homo sapiens), P42336 [E545K]. As to the kind of experiment: Binding affinity to human partial length PIK3CA E545K mutant (R108 to N1068 residues) expressed in mammalian expression system assessed as remaining unbound target protein level at 1000 nM by Kinomescan method relative to control. An outline of the steps:
as §1

The target of data set [18] is Ephrin type-A receptor 1 (Homo sapiens) (UniProt P21709). As to the kind of experiment: Binding affinity to wild-type human partial length EPHA1 (V588 to I913 residues) expressed in bacterial expression system assessed as remaining unbound target protein level at 1000 nM by Kinomescan method relative to control. In short, it runs like this: as §3
For data set [19], the target named is Cyclin-dependent kinase 7 (Homo sapiens) (UniProt P50613). Nature of the data set: Inhibition of CDK7 in human MEC1 cells assessed as decrease in RNA polymerase 2 phosphorylation at Ser 5 residues up to 3 uM after 2 hrs by immunoblotting analysis. It counts as cell-based.
In data set [20] the test system is Receptor-type tyrosine-protein kinase FLT3 (Homo sapiens), P36888 [D835V]. As to the kind of experiment: Binding affinity to human partial length FLT3 D835V mutant (V592 to Y969 residues) expressed in bacterial expression system assessed as remaining unbound target protein level at 1000 nM by Kinomescan method relative to control. In short, it runs like this: as §1

Active and inactive are the calls of the source. The calls are words filed in the database; no cut-off is given here.

In general, half-life refers to the time in which the quantity being followed falls by half. The low end stands for fast loss, the high end for slow loss.

Mitogen-activated protein kinase 1 (Homo sapiens), sequence (P28482 whole entry, the tested form may be a part): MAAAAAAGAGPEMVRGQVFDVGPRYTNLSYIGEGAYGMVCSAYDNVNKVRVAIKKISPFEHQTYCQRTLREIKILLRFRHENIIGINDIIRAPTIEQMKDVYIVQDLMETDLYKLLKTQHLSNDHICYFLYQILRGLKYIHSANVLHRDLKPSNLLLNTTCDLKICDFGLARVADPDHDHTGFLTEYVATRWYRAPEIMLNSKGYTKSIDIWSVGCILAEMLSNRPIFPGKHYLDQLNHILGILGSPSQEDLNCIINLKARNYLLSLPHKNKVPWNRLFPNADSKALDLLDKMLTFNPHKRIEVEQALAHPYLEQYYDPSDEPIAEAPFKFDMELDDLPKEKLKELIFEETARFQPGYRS
Dual specificity mitogen-activated protein kinase kinase 2 (Homo sapiens), sequence (P36507 whole entry, the tested form may be a part): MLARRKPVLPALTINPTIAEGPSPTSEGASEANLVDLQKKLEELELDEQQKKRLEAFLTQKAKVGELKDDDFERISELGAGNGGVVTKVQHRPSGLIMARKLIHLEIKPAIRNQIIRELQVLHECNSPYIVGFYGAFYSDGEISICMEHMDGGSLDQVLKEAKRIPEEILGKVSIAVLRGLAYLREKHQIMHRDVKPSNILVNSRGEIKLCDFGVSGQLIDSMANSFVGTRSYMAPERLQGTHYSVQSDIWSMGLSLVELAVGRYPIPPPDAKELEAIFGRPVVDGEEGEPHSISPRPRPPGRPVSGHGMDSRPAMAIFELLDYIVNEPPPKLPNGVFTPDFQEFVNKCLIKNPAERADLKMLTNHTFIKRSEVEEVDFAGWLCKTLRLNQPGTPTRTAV
Vascular endothelial growth factor receptor 3 (Homo sapiens), sequence (P35916 whole entry, the tested form may be a part): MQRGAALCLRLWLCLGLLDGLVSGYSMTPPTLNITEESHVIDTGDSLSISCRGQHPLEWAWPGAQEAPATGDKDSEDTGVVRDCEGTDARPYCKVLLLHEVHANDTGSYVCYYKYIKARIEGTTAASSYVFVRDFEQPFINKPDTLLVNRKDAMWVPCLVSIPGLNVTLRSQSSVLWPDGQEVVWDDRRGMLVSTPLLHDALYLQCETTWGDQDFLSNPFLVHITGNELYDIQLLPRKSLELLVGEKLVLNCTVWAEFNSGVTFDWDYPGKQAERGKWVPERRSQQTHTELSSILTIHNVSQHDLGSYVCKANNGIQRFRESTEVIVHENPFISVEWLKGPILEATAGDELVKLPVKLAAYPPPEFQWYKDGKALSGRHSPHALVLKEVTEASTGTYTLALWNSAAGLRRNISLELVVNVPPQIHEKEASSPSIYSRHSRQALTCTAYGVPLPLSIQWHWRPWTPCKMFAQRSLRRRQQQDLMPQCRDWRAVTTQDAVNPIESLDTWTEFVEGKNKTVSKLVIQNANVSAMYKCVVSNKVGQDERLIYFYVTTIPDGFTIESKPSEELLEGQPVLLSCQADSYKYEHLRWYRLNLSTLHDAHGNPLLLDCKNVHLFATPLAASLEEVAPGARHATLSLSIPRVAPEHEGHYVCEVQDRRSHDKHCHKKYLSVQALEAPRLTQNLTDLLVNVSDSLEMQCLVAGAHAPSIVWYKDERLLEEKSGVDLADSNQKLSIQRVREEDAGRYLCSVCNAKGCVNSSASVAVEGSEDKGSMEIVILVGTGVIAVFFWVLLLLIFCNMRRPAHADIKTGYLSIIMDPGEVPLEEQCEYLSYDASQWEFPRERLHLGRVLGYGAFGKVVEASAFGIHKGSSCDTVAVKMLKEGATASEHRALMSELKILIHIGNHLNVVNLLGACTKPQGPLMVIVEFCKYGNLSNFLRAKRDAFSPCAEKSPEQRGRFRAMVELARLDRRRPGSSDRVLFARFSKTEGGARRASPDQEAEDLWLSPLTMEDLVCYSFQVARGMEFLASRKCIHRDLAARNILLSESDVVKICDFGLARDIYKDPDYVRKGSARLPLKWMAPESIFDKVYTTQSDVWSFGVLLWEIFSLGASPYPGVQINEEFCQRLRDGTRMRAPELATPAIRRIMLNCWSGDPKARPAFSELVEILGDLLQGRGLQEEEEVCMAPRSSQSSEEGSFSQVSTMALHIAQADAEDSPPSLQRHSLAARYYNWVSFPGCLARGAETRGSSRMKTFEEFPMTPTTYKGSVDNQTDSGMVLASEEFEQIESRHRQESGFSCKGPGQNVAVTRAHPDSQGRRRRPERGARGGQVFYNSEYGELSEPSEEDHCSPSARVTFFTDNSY
Serine/threonine-protein kinase Nek2 (Homo sapiens), sequence (P51955 whole entry, the tested form may be a part, canonical isoform): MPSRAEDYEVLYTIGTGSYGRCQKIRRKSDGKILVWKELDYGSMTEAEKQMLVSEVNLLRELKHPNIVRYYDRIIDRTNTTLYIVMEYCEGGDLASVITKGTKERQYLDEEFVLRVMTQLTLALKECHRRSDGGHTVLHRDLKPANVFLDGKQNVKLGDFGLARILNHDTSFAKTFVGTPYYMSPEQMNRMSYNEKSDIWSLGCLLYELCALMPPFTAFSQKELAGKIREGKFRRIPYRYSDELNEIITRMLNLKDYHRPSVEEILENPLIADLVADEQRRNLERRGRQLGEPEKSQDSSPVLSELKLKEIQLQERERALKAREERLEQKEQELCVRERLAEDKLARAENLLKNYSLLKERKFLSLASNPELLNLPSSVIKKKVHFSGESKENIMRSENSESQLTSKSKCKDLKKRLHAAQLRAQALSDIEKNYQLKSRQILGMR
Eukaryotic translation initiation factor 2-alpha kinase 1 (Homo sapiens), sequence (Q9BQI3 whole entry, the tested form may be a part): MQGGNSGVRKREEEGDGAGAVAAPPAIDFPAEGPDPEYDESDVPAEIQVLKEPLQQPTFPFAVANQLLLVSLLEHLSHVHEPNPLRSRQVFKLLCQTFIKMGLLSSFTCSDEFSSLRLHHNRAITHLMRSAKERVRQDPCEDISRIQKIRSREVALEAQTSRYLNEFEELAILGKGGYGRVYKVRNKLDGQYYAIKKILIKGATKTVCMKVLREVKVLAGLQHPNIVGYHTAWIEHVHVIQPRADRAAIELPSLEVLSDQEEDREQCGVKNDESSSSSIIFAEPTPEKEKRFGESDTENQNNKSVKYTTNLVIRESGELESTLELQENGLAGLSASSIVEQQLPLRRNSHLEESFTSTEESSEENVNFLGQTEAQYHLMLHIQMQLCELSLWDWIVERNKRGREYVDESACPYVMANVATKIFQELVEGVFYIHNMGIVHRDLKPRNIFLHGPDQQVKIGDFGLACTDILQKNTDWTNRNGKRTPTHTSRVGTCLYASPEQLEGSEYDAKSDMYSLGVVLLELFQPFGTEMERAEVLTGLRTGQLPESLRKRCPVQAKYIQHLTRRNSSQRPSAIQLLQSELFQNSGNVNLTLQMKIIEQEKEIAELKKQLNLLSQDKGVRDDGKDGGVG
Serine/threonine-protein kinase NIM1 (Homo sapiens), sequence (Q8IY84 whole entry, the tested form may be a part): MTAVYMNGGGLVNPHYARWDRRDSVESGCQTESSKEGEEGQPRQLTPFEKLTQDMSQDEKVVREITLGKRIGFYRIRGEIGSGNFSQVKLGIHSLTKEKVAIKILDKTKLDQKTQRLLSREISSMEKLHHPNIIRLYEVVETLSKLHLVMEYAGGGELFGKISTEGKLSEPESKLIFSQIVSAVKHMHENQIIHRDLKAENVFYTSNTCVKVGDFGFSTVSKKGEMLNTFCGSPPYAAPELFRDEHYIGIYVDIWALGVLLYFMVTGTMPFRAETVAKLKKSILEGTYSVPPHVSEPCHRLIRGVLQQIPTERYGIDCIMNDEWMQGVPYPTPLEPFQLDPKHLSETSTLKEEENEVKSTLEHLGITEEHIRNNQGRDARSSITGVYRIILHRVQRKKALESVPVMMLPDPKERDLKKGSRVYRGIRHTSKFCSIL
Phosphatidylinositol 4,5-bisphosphate 3-kinase catalytic subunit alpha isoform (Homo sapiens), P42336 [E545K], sequence (P42336 whole entry E545K, the tested form may be a part, canonical isoform): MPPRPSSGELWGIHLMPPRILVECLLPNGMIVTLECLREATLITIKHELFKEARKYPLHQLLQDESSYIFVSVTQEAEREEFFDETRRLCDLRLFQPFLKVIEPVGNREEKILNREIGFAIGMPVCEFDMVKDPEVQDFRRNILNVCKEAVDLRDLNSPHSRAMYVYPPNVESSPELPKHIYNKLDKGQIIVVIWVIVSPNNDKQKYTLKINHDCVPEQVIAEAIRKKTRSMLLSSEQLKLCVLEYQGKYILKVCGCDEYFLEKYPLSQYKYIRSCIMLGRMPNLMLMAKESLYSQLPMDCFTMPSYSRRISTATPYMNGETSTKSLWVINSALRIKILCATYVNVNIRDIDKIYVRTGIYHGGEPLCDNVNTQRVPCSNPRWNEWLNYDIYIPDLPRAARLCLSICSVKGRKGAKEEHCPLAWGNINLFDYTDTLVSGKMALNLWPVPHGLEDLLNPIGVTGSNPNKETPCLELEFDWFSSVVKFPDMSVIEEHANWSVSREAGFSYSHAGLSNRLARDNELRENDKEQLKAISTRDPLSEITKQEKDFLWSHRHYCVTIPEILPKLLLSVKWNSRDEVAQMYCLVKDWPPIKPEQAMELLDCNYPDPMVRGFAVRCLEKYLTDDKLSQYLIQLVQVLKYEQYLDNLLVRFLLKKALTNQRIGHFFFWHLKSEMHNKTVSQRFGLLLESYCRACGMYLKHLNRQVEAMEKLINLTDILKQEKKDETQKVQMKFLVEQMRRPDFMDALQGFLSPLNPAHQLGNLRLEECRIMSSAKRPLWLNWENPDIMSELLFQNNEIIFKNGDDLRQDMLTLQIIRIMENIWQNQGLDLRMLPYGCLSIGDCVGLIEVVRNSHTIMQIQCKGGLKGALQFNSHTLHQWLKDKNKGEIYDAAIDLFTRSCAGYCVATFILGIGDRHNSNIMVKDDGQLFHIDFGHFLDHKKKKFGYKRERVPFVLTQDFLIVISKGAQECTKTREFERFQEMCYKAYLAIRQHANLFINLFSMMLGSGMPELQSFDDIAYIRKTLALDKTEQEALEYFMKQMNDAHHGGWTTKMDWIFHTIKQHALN
Cyclin-dependent kinase 7 (Homo sapiens), sequence (P50613 whole entry, the tested form may be a part): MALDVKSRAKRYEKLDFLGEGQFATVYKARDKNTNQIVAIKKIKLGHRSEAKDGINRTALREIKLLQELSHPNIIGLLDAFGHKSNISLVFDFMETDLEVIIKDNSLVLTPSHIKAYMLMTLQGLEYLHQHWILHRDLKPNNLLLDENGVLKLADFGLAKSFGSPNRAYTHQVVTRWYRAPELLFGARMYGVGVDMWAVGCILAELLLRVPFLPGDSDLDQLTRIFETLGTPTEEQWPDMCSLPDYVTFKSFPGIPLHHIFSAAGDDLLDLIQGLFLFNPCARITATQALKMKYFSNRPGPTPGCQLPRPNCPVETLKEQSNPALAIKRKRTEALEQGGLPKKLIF

As to `COCCN[C@H]1CC[C@H](Nc2cc(-c3csc(NCC4(C#N)CCOCC4)n3)c(Cl)cn2)CC1`, the Activity in data set [1] worked out at 54%; in data set [2], 98%; in data set [3], 90%; in data set [4], 96%; in data set [5], 95%; in [6], 100%. The Activity in data set [7] was 0.3%; in data set [8], 96%; in data set [9], 100%; in data set [10], 88%; in the data set with Mus musculus, “Non-Toxic”; in [11], 90%. The Activity in data set [13] came to 88%; in data set [14], 97%; in data set [16], 100%; in data set [17], 100%; in [18], 39%; in data set [20] it was 88%. In addition, the half-life in data set [12] is 3.37 h; in data set [15], 6.8 h. Besides, the result in the data set with HL-60 was inactive. Further, the inhibition entry in data set [19] was “inactive”.

(Values after ChEMBL document CHEMBL4261600 (Eur J Med Chem, 2018).)
